# Laboratory results published in ChEMBL document CHEMBL5705886, “GSK1070916, a potent Aurora B/C kinase inhibitor with broad antitumor activity in tissue culture cells and human tumor xenograft models” (Mol Cancer Ther, 2009).
# Calls of active or inactive are those of the source. The rule behind the calls is not given here.
# Assays:
# [1] = Antiproliferative activity against human M-07e cells assessed as inhibition of cell viability measured for 6 to 7 days by cell titer glo assay; type: functional, cell-based
# Method in brief: (§1)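 Cells seeded in recommended growth medium, incubated overnight at 37°C in 5% CO2, then exposed to serial dilutions of inhibitor for 6–7 d. A parallel plate was read with CellTiter-Glo at compound addition as a T=0 value. The luminescent viability readout had no-cell background subtracted and was expressed as % of DMSO control.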
# [2] = tested on: MCF7; test: Antiproliferative activity against human MCF7 cells assessed as inhibition of cell viability measured for 6 to 7 days by cell titer glo assay; type: functional, cell-based; method in brief: as §1
# [3] = Toxicity in SCID nude mouse xenografted with human SW620 cells assessed as drug tolerance at 25 to 100 mg/kg, ip administered once daily for 5 consecutive days with 2 days off scheduled for 3 cycles measured upto 60 days; type: organism-based, SW-620; conditions: in vivo, 1440 h, dose 25-100 mg/kg, time < 60 day
# [4] = tested on: NCI-H630; test: Antiproliferative activity against human NCI-H630 cells assessed as inhibition of cell viability measured for 6 to 7 days by cell titer glo assay; type: functional, cell-based
# Method in brief: (§2)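 Cells seeded in recommended growth medium, held overnight at 37°C in 5% CO2, then exposed to serial dilutions of inhibitor for 6–7 d. A time-zero plate was read with CellTiter-Glo at dosing. Luminescent viability read at the end. No-cell wells subtracted as background, data expressed as percent of DMSO control.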
# [5] = tested on: Toledo; test: Antiproliferative activity against human Toledo cells assessed as inhibition of cell viability measured for 6 to 7 days by cell titer glo assay; type: functional, cell-based; method in brief: as §2
# [6] = tested on: HCT-116; test: In vivo inhibition of Aurora B in human HCT-116 cells xenografted in athymic nude mouse assessed as inhibition of HH3-S10 phosphorylation administered as single ip dose incubated for 0.5 to 72 hrs; type: functional, organism-based; conditions: dose 25-100 mg/kg, time 0.5-72 hrs
# [7] = Toxicity in SCID nude mouse xenografted with human K562 cells assessed as body weight loss at 100 mg/kg, ip administered once daily for 5 consecutive days with 2 days off scheduled for 3 cycles measured upto 60 days; type: organism-based; conditions: in vivo, 1440 h, time < 60 day
# [8] = tested on: SW 954; test: Antiproliferative activity against human SW 954 cells assessed as inhibition of cell viability measured for 6 to 7 days by cell titer glo assay; type: functional, cell-based; method in brief: as §2
# [9] = Antiproliferative activity against human SKW-3 cells assessed as inhibition of cell viability measured for 6 to 7 days by cell titer glo assay; type: functional, cell-based; conditions: SKW3; method in brief: as §2
# [10] = tested on: MEG-01; test: Antiproliferative activity against human MEG-01 cells assessed as inhibition of cell viability measured for 6 to 7 days by cell titer glo assay; type: functional, cell-based; method in brief: as §1
# [11] = tested on: NOMO-1; test: Antiproliferative activity against human NOMO-1 cells assessed as inhibition of cell viability measured for 6 to 7 days by cell titer glo assay; type: functional, cell-based; method in brief: as §2
# [12] = tested on: U-937; test: Antiproliferative activity against human U-937 cells assessed as inhibition of cell viability measured for 6 to 7 days by cell titer glo assay; type: functional, cell-based
# [13] = tested on: A549; test: Induction of mitotic alteration in human A549 cells formation of malformed bipolar at 12 to 330 nmol/L incubated for 24 hrs by immunofluorescent microscopy based analysis; type: functional, cell-based; conditions: dose lower […], dose upper 330.0 nmol/L
# [14] = tested on: BC-3; test: Antiproliferative activity against human BC-3 cells assessed as inhibition of cell viability measured for 6 to 7 days by cell titer glo assay; type: functional, cell-based
# Method in brief: (§3)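 Tumor lines plated in recommended growth media, overnight at 37°C, 5% CO2, then given serial dilutions; a T=0 plate read with CellTiter-Glo at dosing. After 6–7 d of exposure, viability read by CellTiter-Glo luminescence. No-cell wells subtracted, data expressed as % of DMSO control.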
# [15] = Toxicity in SCID nude mouse xenografted with human A549 cells assessed as body weight loss at 25 to 100 mg/kg, ip administered once daily for 5 consecutive days with 2 days off scheduled for 3 cycles measured upto 60 days relative to control; type: organism-based; conditions: in vivo, 1440 h, dose 25-100 mg/kg, time < 60 day
# [16] = tested on: K562; test: Antitumor activity in human K562 cells xenografted in SCID mouse assessed as reduction in tumor growth at 100 mg/kg, ip administered once daily for 5 consecutive days with 2 days off scheduled for 3 cycles measured upto 60 days; type: functional, organism-based; conditions: time 60.0 day
# [17] = tested on: OVCAR-3; test: Antiproliferative activity against human OVCAR-3 cells assessed as inhibition of cell viability measured for 6 to 7 days by cell titer glo assay; type: functional, cell-based; method in brief: as §2
# [18] = tested on: HCT-8; test: Antiproliferative activity against human HCT-8 cells assessed as inhibition of cell viability measured for 6 to 7 days by cell titer glo assay; type: functional, cell-based; method in brief: as §3
# [19] = Toxicity in SCID nude mouse xenografted with human MCF7 cells assessed as body weight loss at 50 to 100 mg/kg, ip administered once daily for 5 consecutive days with 2 days off scheduled for 3 cycles measured upto 60 days; type: organism-based; conditions: in vivo, 1440 h, dose 50-100 mg/kg, time < 60 day
# [20] = Toxicity in SCID nude mouse xenografted with human HL-60 cells assessed as drug tolerance at 100 mg/kg, ip administered once daily for 5 consecutive days with 2 days off scheduled for 2 cycles measured upto 60 days; conditions: in vivo, 1440 h
# [21] = tested on: A549; test: Induction of mitotic alteration in human A549 cells formation of unorganized chromosomes at 12 to 330 nmol/L incubated for 24 hrs by immunofluorescent microscopy based analysis; type: functional, cell-based; conditions: dose lower […], dose upper 330.0 nmol/L
# [22] = Toxicity in SCID nude mouse xenografted with human HCT-116 cells assessed as drug tolerance at 25 to 100 mg/kg, ip administered once daily for 5 consecutive days with 2 days off scheduled for 3 cycles measured upto 60 days; type: organism-based; conditions: in vivo, 1440 h, dose 25-100 mg/kg, time < 60 day
# [23] = Antiproliferative activity against human BC1 cell line assessed as inhibition of cell viability measured for 6 to 7 days by cell titer glo assay; type: functional, cell-based; method in brief: as §3
# [24] = tested on: OCI-LY19; test: Antiproliferative activity against human OCILY19 cells assessed as inhibition of cell viability measured for 6 to 7 days by cell titer glo assay; type: functional, cell-based; method in brief: as §2
# [25] = tested on: HL-60; test: Antitumor activity in human HL-60 cells xenografted in SCID mouse assessed as median survival time at 50 mg/kg, ip administered once daily for 5 consecutive days with 2 days off scheduled for 2 cycles measured upto 120 days; type: functional; conditions: time <= 120 day
# [26] = tested on: NB-4; test: Antiproliferative activity against human NB4 cells assessed as inhibition of cell viability measured for 6 to 7 days by cell titer glo assay; type: functional, cell-based; method in brief: as §1
# [27] = target: Aurora kinase C (Homo sapiens) (UniProt Q9UQB9); test: Binding affinity to Aurora C (unknown origin) assessed as dissociation half life
# Chain of Aurora kinase C (Homo sapiens) (Q9UQB9 whole entry): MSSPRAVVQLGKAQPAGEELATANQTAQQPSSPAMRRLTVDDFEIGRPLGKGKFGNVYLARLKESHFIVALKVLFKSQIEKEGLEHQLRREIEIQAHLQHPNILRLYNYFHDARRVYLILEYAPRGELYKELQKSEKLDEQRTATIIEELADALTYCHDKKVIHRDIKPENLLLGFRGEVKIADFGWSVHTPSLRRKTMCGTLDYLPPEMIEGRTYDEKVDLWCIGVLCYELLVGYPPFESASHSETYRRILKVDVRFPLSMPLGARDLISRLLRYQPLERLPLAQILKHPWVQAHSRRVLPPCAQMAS
# [28] = Antiproliferative activity against human F-36P cells assessed as inhibition of cell viability measured for 6 to 7 days by cell titer glo assay; type: functional, cell-based; method in brief: as §3
# [29] = tested on: SUP-B15; test: Antiproliferative activity against human SUP-B15 cells assessed as inhibition of cell viability measured for 6 to 7 days by cell titer glo assay; type: functional, cell-based; method in brief: as §2
# [30] = Antiproliferative activity against HUVEC cells assessed as reduction in cell viability measured after 6 days by cell titer glo assay; type: toxicity, cell-based; conditions: human
# Method in brief: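 HUVECs (primary) in EGM-2 with 2% FBS and supplements, assayed in cycling and nonproliferating states. Cycling: 500 cells/well seeded 1 d before dosing. Nonproliferating: 35,000 cells in half-area wells seeded 4 d ahead, fresh media next day and media changed 1 d before dosing. 2-fold dilutions 20000 to 0.15 nmol/L, 6 d at 37°C, 5% CO2. CellTiter-Glo 30 min, background-subtracted, % of DMSO control.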
structure (smiles),measurement,setting,value
CCn1cc(-c2ccnc3[nH]c(-c4cccc(CN(C)C)c4)cc23)c(-c2ccc(NC(=O)N(C)C)cc2)n1 [GSK-1070916],EC50,[1],13 nM
same,EC50,[2],13 nM
same,Activity,[3],Non-Toxic
same,EC50,[4],127 nM
same,EC50,[5],15 nM
same,Activity,[6],Dose-Dependent Effect
same,Activity,[7],Toxic
same,EC50,[8],11 nM
same,EC50,[9],5 nM
same,EC50,[10],44 nM
same,EC50,[11],2 nM
same,EC50,[12],5 nM
same,Activity,[13],Active
same,EC50,[14],27 nM
same,Activity,[15],< 15%
same,Activity,[16],Active
same,EC50,[17],3 nM
same,EC50,[18],38 nM
same,Activity,[19],Toxic
same,Activity,[20],Toxic
same,Activity,[21],Active
same,Activity,[22],Non-Toxic
same,EC50,[23],18 nM
same,EC50,[24],4 nM
same,MST,[25],83 days
same,EC50,[26],11 nM
same,T1/2,[27],4.5 h
same,EC50,[28],10 nM
same,EC50,[29],2 nM
same,EC50 at 6 days,[30],3900 nM
